In ChEMBL document CHEMBL1126150, “New kappa-receptor agonists based upon a 2-[(alkylamino)methyl]piperidine nucleus” (J Med Chem, 1992):

Key:
Mus musculus = experiment: Antinociceptive activity was determined using the mouse acetylcholine-induced abdominal constriction test followed by subcutaneous administration; type: functional; settings: Abdomen, sc
In short: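 Mice received each compound by subcutaneous injection and were scored in the acetylcholine-induced abdominal constriction test. An ED50 in mg/kg was determined for each compound.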

[1] = target: Kappa-type opioid receptor (Cavia porcellus) (UniProt P41144); experiment: pKa value was measured against opioid receptor kappa
In short: (§1)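 pKa was found by titration of the compound at a sample concentration of 0.002 M in 10% methanol-water solvent.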

[2] = target: T1, Kappa-type opioid receptor (Homo sapiens, UniProt P41145); experiment: Opioid receptor kappa 1 agonist potency in vitro using rabbit vas deferens(LVD) preparation; type: functional, Oryctolagus cuniculus; settings: target entry is the homologue from another species
In short: (§2)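 Isolated rabbit vas deferens (LVD) was used as an in vitro kappa-agonist bioassay. Potency is given as an IC50 in nM, the mean of two independent determinations, with individual values typically within ±10% of the mean. Compounds were tested as racemates.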

[3] = target: Kappa-type opioid receptor (Cavia porcellus) (UniProt P41144); experiment: pKa value was measured against Opioid receptor kappa 1; in short: as §1
[4] = target: T1, Kappa-type opioid receptor; experiment: Opioid receptor kappa agonist potency in vitro using rabbit vas deferens(LVD) preparation; type: functional, Oryctolagus cuniculus; settings: target entry is the homologue from another species; in short: as §2
[5] = target: Kappa-type opioid receptor (Cavia porcellus) (UniProt P41144); experiment: pKa value was measured against kOpioid receptor kappa 1; in short: as §1
[6] = target: T1, Kappa-type opioid receptor; experiment: Kappa-opioid receptor agonist potency in vitro using rabbit vas deferens(LVD) preparation; type: functional, Oryctolagus cuniculus; settings: target entry is the homologue from another species; in short: as §2

Chain of Kappa-type opioid receptor (Cavia porcellus) (P41144 whole entry): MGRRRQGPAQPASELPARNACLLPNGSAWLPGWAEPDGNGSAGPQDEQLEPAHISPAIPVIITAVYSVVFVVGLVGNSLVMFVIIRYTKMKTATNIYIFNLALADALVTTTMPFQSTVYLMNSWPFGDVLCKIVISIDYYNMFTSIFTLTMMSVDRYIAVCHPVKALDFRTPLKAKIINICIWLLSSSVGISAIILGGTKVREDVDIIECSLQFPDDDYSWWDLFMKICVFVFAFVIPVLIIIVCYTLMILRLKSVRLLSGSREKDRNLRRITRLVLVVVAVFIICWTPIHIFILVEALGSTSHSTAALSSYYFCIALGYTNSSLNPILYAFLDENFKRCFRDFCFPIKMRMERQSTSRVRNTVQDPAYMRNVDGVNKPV
T1 sequence (P41145 whole entry): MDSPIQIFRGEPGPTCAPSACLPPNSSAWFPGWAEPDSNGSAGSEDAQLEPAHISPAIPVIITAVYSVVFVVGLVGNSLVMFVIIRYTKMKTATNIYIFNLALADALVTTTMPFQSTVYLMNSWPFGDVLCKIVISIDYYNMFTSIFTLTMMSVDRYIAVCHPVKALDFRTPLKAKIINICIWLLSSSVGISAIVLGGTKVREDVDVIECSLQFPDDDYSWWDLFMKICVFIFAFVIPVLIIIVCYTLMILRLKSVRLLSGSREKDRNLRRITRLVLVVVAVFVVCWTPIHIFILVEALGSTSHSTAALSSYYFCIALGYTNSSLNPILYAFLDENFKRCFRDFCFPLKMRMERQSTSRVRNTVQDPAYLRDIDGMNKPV

Row | SMILES | ED50 (Mus musculus) [mg/kg] | further results
1 | COC(=O)/C=C1\CCN(CC2CCCCN2C(=O)Cc2ccc(Cl)c(Cl)c2)C1 (stereo unspecified) | 6.6 | 
2 | COC(=O)[C@@H]1CCC[C@@H](CN2CCCC2)N1C(=O)Cc1ccc(Cl)c(Cl)c1 | 0.43 | 
3 | C=C1CCN(CC2CCCCN2C(=O)Cc2ccc(Cl)c(Cl)c2)C1 (stereo unspecified) | 0.05 | pKa [1]: 7.7
4 | O=C(Cc1ccc(Cl)c(Cl)c1)N1CCCCC1CN1CC=CC1 (stereo unspecified) | 0.04 | IC50 [2]: 0.0035 µM
5 | O=C1CCN(CC2CCCCN2C(=O)Cc2ccc(Cl)c(Cl)c2)C1 (stereo unspecified) | 0.06 | pKa [3]: 5.3; IC50 [2]: 0.0002 µM
6 | O=C1CCCN(C(=O)Cc2ccc(Cl)c(Cl)c2)C1CN1CCCC1 (stereo unspecified) | 3.4 | 
7 | O=C(Cc1ccc(Cl)c(Cl)c1)N1CC[C@H](O)C[C@H]1CN1CCCC1 | 1.4 | 
8 | C=CCC1(CN2CCCC2)CCCCN1C(=O)Cc1ccc(Cl)c(Cl)c1 (stereo unspecified) | 2.4 | 
9 | O=C(Cc1ccc(Cl)c(Cl)c1)N1CCCCC1CN1CCC2(CC1)OCCO2 (stereo unspecified) | > 10 | 
10 | CN(C)CC1CCCCN1C(=O)Cc1ccc(Cl)c(Cl)c1 (stereo unspecified) | 0.064 | IC50 [2]: 0.102 µM
11 | O=C(Cc1ccc(Cl)c(Cl)c1)N1CCCCC1CN1CCC(O)C1 (stereo unspecified) | 0.01 | pKa [1]: 8.1
12 | C=C1CCCN(C(=O)Cc2ccc(Cl)c(Cl)c2)C1CN1CCCC1 (stereo unspecified) | 0.11 | 
13 | O=C1CCN(CC2CCCCN2C(=O)Cc2ccc(Cl)c(Cl)c2)CC1 (stereo unspecified) | > 10 | 
14 | O=C(Cc1ccc(Cl)c(Cl)c1)N1[C@@H](CO)CCC[C@H]1CN1CCCC1 |  | IC50 [4]: 2.2 µM
15 | COC(=O)[C@@H]1CCN(C(=O)Cc2ccc(Cl)c(Cl)c2)[C@H](CN2CCCC2)C1 | > 10 | 
16 | NC(=O)[C@@H]1CCN(C(=O)Cc2ccc(Cl)c(Cl)c2)[C@H](CN2CCCC2)C1 | > 10 | 
17 | O=C(Cc1ccc(Cl)c(Cl)c1)N1CC2(CC[C@H]1CN1CCCC1)OCCO2 | 1.1 | 
18 | C[C@@H]1CCC[C@@H](CN2CCCC2)N1C(=O)Cc1ccc(Cl)c(Cl)c1 | 0.4 | 

Row | SMILES | ED50 (Mus musculus) [mg/kg] | further results
19 | O=C(Cc1ccc(Cl)c(Cl)c1)N1CCC[C@@H](O)[C@H]1CN1CCCC1 | 1.7 | 
20 | O=C1CC[C@@H](CN2CCCC2)N(C(=O)Cc2ccc(Cl)c(Cl)c2)C1 | 0.91 | 
21 | COC(=O)/C=C1/CCN(CC2CCCCN2C(=O)Cc2ccc(Cl)c(Cl)c2)C1 (stereo unspecified) | 0.07 | 
22 | O=C(Cc1ccc(Cl)c(Cl)c1)N1CCCCC1CN1CC=CCC1 (stereo unspecified) | 0.009 | 
23 | COC(=O)C1=CCCN(CC2CCCCN2C(=O)Cc2ccc(Cl)c(Cl)c2)C1 (stereo unspecified) | 0.41 | 
24 | O=C(Cc1ccc(Cl)c(Cl)c1)N1CC[C@@H](O)C[C@H]1CN1CCCC1 | 0.27 | IC50 [2]: 0.12 µM
25 | O=C(Cc1ccc(Cl)c(Cl)c1)N1CCCCC1CN1CCCO1 (stereo unspecified) | 0.38 | 
26 | C[C@H]1CCC[C@@H](CN2CCCC2)N1C(=O)Cc1ccc(Cl)c(Cl)c1 | 0.034 | 
27 | O=C1CCN(C(=O)Cc2ccc(Cl)c(Cl)c2)C(CN2CCCC2)C1 (stereo unspecified) | 0.018 | 
28 | O=C(Cc1ccc(Cl)c(Cl)c1)N1CCC2(CC1CN1CCCC1)SCCS2 (stereo unspecified) | 0.025 | 
29 | N#C/C=C1\CCN(CC2CCCCN2C(=O)Cc2ccc(Cl)c(Cl)c2)C1 (stereo unspecified) | > 10 | IC50 [2]: 0.69 µM
30 | C=C1CCN(CC2CCCCN2C(=O)Cc2ccc(Cl)c(Cl)c2)CC1 (stereo unspecified) |  | IC50 [2]: 0.55 µM
31 | O=C(Cc1ccc(Cl)c(Cl)c1)N1CCC[C@H](O)[C@H]1CN1CCCC1 | 3.6 | 
32 | O=C(Cc1ccc(Cl)c(Cl)c1)N1CCC2(CC1CN1CCCC1)OCCO2 (stereo unspecified) | 0.001 | 
33 | O=C(Cc1ccc(Cl)c(Cl)c1)N1CCCCC1CN1CCCCC1 (stereo unspecified) | 0.24 | 
34 | N#C/C=C1/CCN(CC2CCCCN2C(=O)Cc2ccc(Cl)c(Cl)c2)C1 (stereo unspecified) | 0.19 | IC50 [2]: 0.00012 µM
35 | O=C(Cc1ccc(Cl)c(Cl)c1)N1CCCCC1CN1CCCC1 (stereo unspecified) | 0.03 | pKa [5]: 9; IC50 [6]: 0.011 µM
